ChEMBL document CHEMBL1955778, “Design and synthesis of novel 7-aminoquinazoline derivatives: antitumor and anticonvulsant activities” (Bioorg Med Chem Lett, 2012)

Assays:
Assay type in all cases: functional
[1] = tested on: KM12; assay: Growth inhibition of human KM12 cells at 10 uM relative to control; conditions: read-out: GI
Summary of the method: (§1)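 Each cell line in a 60-line human tumour panel exposed to one 10 μM concentration. Growth inhibition percentage computed as 100 minus the percentage activity relative to control.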

[2] = tested on: CCRF-CEM; assay: Growth inhibition of human CCRF-CEM cells at 10 uM relative to control; conditions: read-out: GI; summary of the method: as §1
[3] = tested on: NCI-H23; assay: Growth inhibition of human NCI-H23 cells at 10 uM relative to control; conditions: read-out: GI; summary of the method: as §1
[4] = tested on: M14; assay: Growth inhibition of human M14 cells at 10 uM relative to control; conditions: read-out: GI; summary of the method: as §1
[5] = tested on: SK-MEL-28; assay: Growth inhibition of human SK-MEL-28 cells at 10 uM relative to control; conditions: read-out: GI; summary of the method: as §1
[6] = tested on: T47D; assay: Growth inhibition of human T47D cells at 10 uM relative to control; conditions: read-out: GI
Summary of the method: (§2)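 Single-dose screen across the 60-cell-line human tumor panel at 10 μM. Growth inhibition is reported as a percentage, taken as 100 minus the % growth relative to untreated control.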

[7] = tested on: NCI-H226; assay: Growth inhibition of human NCI-H226 cells at 10 uM relative to control; conditions: read-out: GI; summary of the method: as §1
[8] = tested on: HCT-116; assay: Growth inhibition of human HCT116 cells at 10 uM relative to control; conditions: read-out: GI; summary of the method: as §1
[9] = tested on: HCT-15; assay: Growth inhibition of human HCT15 cells at 10 uM relative to control; conditions: read-out: GI; summary of the method: as §1
[10] = tested on: ACHN; assay: Growth inhibition of human ACHN cells at 10 uM relative to control; conditions: read-out: GI; summary of the method: as §1
[11] = tested on: SF-539; assay: Growth inhibition of human SF539 cells at 10 uM relative to control; conditions: read-out: GI; summary of the method: as §1
[12] = tested on: K562; assay: Growth inhibition of human K562 cells at 10 uM relative to control; conditions: read-out: GI; summary of the method: as §1
[13] = tested on: EKVX; assay: Growth inhibition of human EKVX cells at 10 uM relative to control; conditions: read-out: GI; summary of the method: as §1
[14] = tested on: MOLT-4; assay: Growth inhibition of human MOLT4 cells at 10 uM relative to control; conditions: read-out: GI; summary of the method: as §1
[15] = tested on: SR; assay: Growth inhibition of human SR cells at 10 uM relative to control; conditions: read-out: GI; summary of the method: as §2
[16] = tested on: SW-620; assay: Growth inhibition of human SW620 cells at 10 uM relative to control; conditions: read-out: GI; summary of the method: as §2
[17] = tested on: Mus musculus; assay: Anticonvulsant activity in mouse assessed as protection against pentylenetetrazol-induced seizure at 1 mmol/kg, ip administered 30 min prior to pentylenetetrazol-challenge measured after 60 mins relative to control
[18] = tested on: SK-OV-3; assay: Growth inhibition of human SKOV3 cells at 10 uM relative to control; conditions: read-out: GI; summary of the method: as §1
[19] = tested on: SF-268; assay: Growth inhibition of human SF268 cells at 10 uM relative to control; conditions: read-out: GI; summary of the method: as §1
[20] = tested on: MCF7; assay: Growth inhibition of human MCF7 cells at 10 uM relative to control; conditions: read-out: GI; summary of the method: as §1
[21] = tested on: A498; assay: Growth inhibition of human A498 cells at 10 uM relative to control; conditions: read-out: GI; summary of the method: as §1
[22] = tested on: LOX IMVI; assay: Growth inhibition of human LOXIMVI cells at 10 uM relative to control; conditions: read-out: GI; summary of the method: as §1
[23] = tested on: UACC-62; assay: Growth inhibition of human UACC62 cells at 10 uM relative to control; conditions: read-out: GI; summary of the method: as §2
[24] = tested on: RPMI-8226; assay: Growth inhibition of human RPMI8226 cells at 10 uM relative to control; conditions: read-out: GI; summary of the method: as §1
[25] = tested on: U-251; assay: Growth inhibition of human U251 cells at 10 uM relative to control; conditions: read-out: GI; summary of the method: as §2
[26] = tested on: OVCAR-3; assay: Growth inhibition of human OVCAR3 cells at 10 uM relative to control; conditions: read-out: GI; summary of the method: as §1
[27] = tested on: HCC 2998; assay: Growth inhibition of human HCC2998 cells at 10 uM relative to control; conditions: read-out: GI; summary of the method: as §1
[28] = tested on: NCI-H322M; assay: Growth inhibition of human NCI-H322M cells at 10 uM relative to control; conditions: read-out: GI; summary of the method: as §1
[29] = tested on: PC-3; assay: Growth inhibition of human PC3 cells at 10 uM relative to control; conditions: read-out: GI; summary of the method: as §1

With Cc1ccccc1-n1c(C)nc2cc(NC(=O)c3ccc(Cl)cc3)ccc2c1=O the inhibition of growth at 10 µM [1] was 24.4%, the inhibition of growth at 10 µM [2] was 47.3% and the inhibition of growth at 10 µM [3] was 35.7%. For the same molecule, the inhibition of growth at 10 µM [4] was 32.3%, the inhibition of growth at 10 µM [5] was 20.4% and the inhibition of growth at 10 µM [6] was 71%. It also gave an inhibition of growth at 10 µM [7] of 12%, an inhibition of growth at 10 µM [8] of 25.2% and an inhibition of growth at 10 µM [9] of 36.3%. It also gave an inhibition of growth at 10 µM [10] of 52%, an inhibition of growth at 10 µM [11] of 31.8% and an inhibition of growth at 10 µM [12] of 44.2%. For the same molecule, the inhibition of growth at 10 µM [13] was 48.5%, the inhibition of growth at 10 µM [14] was 29.3% and the inhibition of growth at 10 µM [15] was 26.3%. For the same molecule, the inhibition of growth at 10 µM [16] was 14%, the Activity [17] was 0% and the inhibition of growth at 10 µM [18] was 16.8%. The inhibition of growth at 10 µM [19] was 32.3%, the inhibition of growth at 10 µM [20] was 42.2% and the inhibition of growth at 10 µM [21] was 39.4%. For the same molecule, the inhibition of growth at 10 µM [22] was 31.6%, the inhibition of growth at 10 µM [23] was 57.8% and the inhibition of growth at 10 µM [24] was 55.4%. The inhibition of growth at 10 µM [25] was 32.4%, the inhibition of growth at 10 µM [26] was 41.1% and the inhibition of growth at 10 µM [27] was 19.1%. For the same molecule, the inhibition of growth at 10 µM [28] was 6% and the inhibition of growth at 10 µM [29] was 39.8%.
